ChEMBL document CHEMBL1136118, “N- and C-terminal modifications of negamycin” (Bioorg Med Chem Lett, 2003)
Values after ≈ are worked out from the molar mass of the structure shown.

Assays:
Type in all cases: functional
Escherichia coli [1] = assay: In vitro antibacterial activity against Escherichia coli ATCC 25922
Procedure, shortened: (§1)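 Broth microdilution MIC in Mueller–Hinton broth supplemented with 50% human serum; inoculum 5 × 10⁵ cfu/mL. MG1655 tolC is an efflux pump mutant.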

Streptococcus pneumoniae = assay: In vitro antibacterial activity against Streptococcus pneumoniae VSPN1005; procedure, shortened: as §1
Enterobacter cloacae = assay: In vitro antibacterial activity against Enterobacter cloacae ATCC 35030; procedure, shortened: as §1
Escherichia coli [2] = assay: In vitro antibacterial activity against Escherichia coli MG1655 tolC; procedure, shortened: as §1
Pseudomonas aeruginosa = assay: In vitro antibacterial activity against Pseudomonas aeruginosa PA013; procedure, shortened: as §1
Escherichia coli [3] = assay: In vitro antibacterial activity against Escherichia coli MG1655; procedure, shortened: as §1
Klebsiella pneumoniae = assay: In vitro antibacterial activity against Klebsiella pneumoniae […]; procedure, shortened: as §1
Staphylococcus aureus = assay: In vitro antibacterial activity against Staphylococcus aureus ATCC 25293; procedure, shortened: as §1
Escherichia coli [4] = assay: Inhibitory activity against protein synthesis of Escherichia coli S30 by cell-free transcription/translation coupled assay
Procedure, shortened: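 Coupled transcription/translation in E. coli S30 extract with pGEMbgal DNA template; compounds preincubated with reaction mixture 10 min before template addition; after 1 h incubation ONPG added and β-galactosidase activity read at 420 nm.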

Mus musculus = assay: In vivo efficacy in Escherichia coli murine septicemia model
Procedure, shortened: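 Mice infected ip with approximately 1 × 10⁵ cfu E. coli ATCC25922; compound given iv at 1 and 5 h post-infection; survival followed for 7 days; ED₅₀ calculated by non-linear regression.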

MIC (Escherichia coli [1]) [µg/mL] | MIC (Streptococcus pneumoniae) [µg/mL] | MIC (Enterobacter cloacae) [µg/mL] | MIC (Escherichia coli [2]) [µg/mL] | MIC (Pseudomonas aeruginosa) [µg/mL] | MIC (Escherichia coli [3]) [µg/mL] | MIC (Klebsiella pneumoniae) [µg/mL] | MIC (Staphylococcus aureus) [µg/mL] | IC50 (Escherichia coli [4]) [µM] | SMILES | ED50 (Mus musculus) [mg/kg]
> 256 | > 256 | > 256 | > 256 | > 256 | > 256 | > 256 | > 256 | > 80 | CN(CC(=O)O)NC(=O)C[C@H](N)CC(O)CN1CCOCC1 (some centres undefined) | 
> 256 | > 256 | > 256 | > 256 | > 256 | > 256 | > 256 | > 256 | > 80 | CN(CC(=O)O)NC(=O)C[C@H](N)CC(O)CN1CC[C@H](N)C1 (some centres undefined) | 
4 (≈ 16.1 µM) | 32 (≈ 129 µM) | 8 (≈ 32.2 µM) | 2 (≈ 8.06 µM) | 32 (≈ 129 µM) | 4 (≈ 16.1 µM) | 2 (≈ 8.06 µM) | 32 (≈ 129 µM) | 1 | CN(CC(=O)O)NC(=O)C[C@H](N)C[C@@H](O)CN [NEGAMYCIN] | 5.1
> 256 |  | > 256 | 128 (≈ 441 µM) | > 256 | > 256 | > 256 | > 256 | > 80 | CN(CC(=O)O)NC(=O)C[C@H](N)C[C@@H](O)CN=C(N)N | 
> 256 | > 256 | > 256 | > 256 | > 256 | > 256 | > 256 | > 256 | > 80 | CN(CC(=O)O)NC(=O)C[C@H](N)CC(O)CN1CCNCC1 (some centres undefined) | 
16 (≈ 57.9 µM) |  | 16 (≈ 57.9 µM) | 4 (≈ 14.5 µM) | 128 (≈ 463 µM) | 8 (≈ 29 µM) | 8 (≈ 29 µM) | > 256 | 4.5 | CCNC[C@H](O)C[C@@H](N)CC(=O)NN(C)CC(=O)O | 
16 (≈ 61 µM) | 256 (≈ 976 µM) | 16 (≈ 61 µM) | 4 (≈ 15.2 µM) | 128 (≈ 488 µM) | 8 (≈ 30.5 µM) | 4 (≈ 15.2 µM) | 128 (≈ 488 µM) | 2.3 | CNC[C@H](O)C[C@@H](N)CC(=O)NN(C)CC(=O)O | 16.3
> 256 | > 256 | > 256 | > 256 | > 256 | > 256 | > 256 | > 256 | > 80 | CN(CC(=O)O)NC(=O)C[C@H](N)C[C@@H](O)CCN | 
> 256 | > 256 | > 256 | > 256 | > 256 | > 256 | > 256 | > 256 | > 80 | CN(CC(=O)O)NC(=O)C[C@H](N)C[C@H](O)CCN | 
64 (≈ 189 µM) | 128 (≈ 378 µM) | 64 (≈ 189 µM) | 16 (≈ 47.3 µM) | > 128 | 32 (≈ 94.6 µM) | 32 (≈ 94.6 µM) | > 128 | 0.8 | CN(CC(=O)O)NC(=O)C[C@H](N)C[C@@H](O)CNCc1ccccc1 | 
> 256 | > 256 | > 256 | > 256 | > 256 | > 256 | > 256 | > 256 | 20.3 | CCCNC[C@H](O)C[C@@H](N)CC(=O)NN(C)CC(=O)O | 
> 256 |  | > 256 | > 256 | > 256 | > 256 | > 256 | > 256 | > 80 | CN(CC(=O)O)NC(=O)C[C@H](N)C[C@@H](O)CNC(N)=O | 
> 256 | > 256 | > 256 | > 256 | > 256 | > 256 | > 256 | > 256 | > 80 | CC(C)CCCNC[C@H](O)C[C@@H](N)CC(=O)NN(C)CC(=O)O | 
> 256 | > 256 | > 256 | > 256 | > 256 | > 256 | > 256 | > 256 | > 80 | CN(Cc1nn[nH]n1)NC(=O)C[C@H](N)C[C@@H](O)CN | 
> 256 | > 256 | > 256 | > 256 | > 256 | > 256 | > 256 | > 256 | > 80 | NC[C@H](O)C[C@@H](N)CC(=O)NOCC(=O)O | 
> 256 | > 256 | > 256 | > 256 | > 256 | > 256 | > 256 | > 256 | > 80 | CN(CP(=O)(O)O)NC(=O)C[C@H](N)C[C@@H](O)CN | 
> 256 | > 256 | > 256 | > 256 | > 256 | > 256 | > 256 | > 256 | > 80 | NC[C@H](O)C[C@@H](N)CC(=O)NN1CCC[C@@H]1C(=O)O | 
16 (≈ 44.3 µM) |  | 16 (≈ 44.3 µM) | 8 (≈ 22.1 µM) | 64 (≈ 177 µM) | 16 (≈ 44.3 µM) | 32 (≈ 88.5 µM) | 256 (≈ 708 µM) | 3.5 | CC(C)C[C@H](N)C(=O)NC[C@H](O)C[C@@H](N)CC(=O)NN(C)CC(=O)O | 
> 256 | > 256 | > 256 | > 256 | > 256 | > 256 | > 256 | > 256 | > 80 | CN(CP(C)(=O)O)NC(=O)C[C@H](N)C[C@@H](O)CN | 
> 256 | > 256 | > 256 | > 256 | > 256 | > 256 | > 256 | > 256 | > 80 | CC(ONC(=O)C[C@H](N)C[C@@H](O)CN)C(=O)O (some centres undefined) | 
128 (≈ 516 µM) |  | 128 (≈ 516 µM) | 32 (≈ 129 µM) | > 512 | 128 (≈ 516 µM) | 64 (≈ 258 µM) | 512 (≈ 2060 µM) | 23.4 | CN(CC(=O)O)NC(=O)C[C@H](N)C[C@H](O)CN | 
> 256 | > 256 | > 256 | > 256 | > 256 | > 256 | > 256 | > 256 | > 80 | NC[C@H](O)C[C@@H](N)CC(=O)NN1CCC[C@H]1C(=O)O | 
> 256 | > 256 | > 256 | > 256 | > 256 | > 256 | > 256 | > 256 | > 80 | CN(CC(=O)O)NC(=O)C[C@H](N)CC(O)CN1CC[C@@H](N)C1 (some centres undefined) | 
